The results in this text go back to ChEMBL document CHEMBL1123634, “Design, synthesis, and testing of potential antisickling agents. 10. (2,2-Dimethylchroman-6-yl)alkanoic acids” (1987).

SMILES strings stand for the structures.

Holding throughout (assay type): functional
The species entered for assay [1] is Homo sapiens. The assay is described as follows: Antigelling activity expressed as ratio of soluble sickle hemoglobin (HbS) of compound (g/dL) and that of control at 10 mM concentration. The essentials:
(§1)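 Hofrichter-type solubility assay: HbS (final around 24 g/100 mL) incubated with drug at 5, 10, 20 and 40 mM, dithionite as deoxygenant. Drugs taken up as sodium salts (2 equiv NaHCO3) in 0.15 M phosphate buffer pH 7.4, 0.18 M stock, some with N-methylpiperazine added for solubility. Each spin run includes a no-drug dHbS control and a 40 mM phenylalanine control. Ratio is soluble HbS with drug (g/dL) over soluble HbS control (g/dL). Values are averages of duplicate runs.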

The species named for assay [2] is Homo sapiens. The assay is described as follows: Antigelling activity expressed as ratio of soluble sickle hemoglobin (HbS) of compound (g/dL) and that of control at 5 mM concentration. An outline of the steps: as §1
For assay [3], the species on record is Homo sapiens. The assay is described as follows: Antigelling activity expressed as ratio of soluble sickle hemoglobin (HbS) of compound (g/dL) and that of control at 20 mM concentration. The essentials:
as §1

For assay [4], the species on record is Homo sapiens. The assay is described as follows: Antigelling activity expressed as ratio of soluble sickle hemoglobin (HbS) of compound (g/dL) and that of control at 40 mM concentration. The essentials: as §1
For assay [5], the species on record is Homo sapiens. Description: Antigelling activity expressed as ratio of soluble sickle hemoglobin (HbS) of compound (g/dL) and that of control at 5 mM concentration. The essentials: as §1
The species entered for assay [6] is Homo sapiens. Description: Antigelling activity expressed as ratio of soluble sickle hemoglobin (HbS) of compound (g/dL) and that of control at 20 mM concentration. The essentials: as §1
The species named for assay [7] is Homo sapiens. The assay is described as follows: Antigelling activity expressed as ratio of soluble sickle hemoglobin (HbS) of compound (g/dL) and that of control at 40 mM concentration. An outline of the steps: as §1
The species named for assay [8] is Homo sapiens. Description: Antigelling activity expressed as ratio of soluble sickle hemoglobin (HbS) of compound (g/dL) and that of control at 10 mM concentration. The essentials:
as §1

Consider `CC(=O)OC(C/C(C)=C/C(=O)O)c1ccc2c(c1)CCC(C)(C)O2` (configuration not stated), for which the Activity in assay [1] is 1.03; in assay [2], 1.01; in assay [3] it was 1.085; in assay [4], 1.188.
As to `CC1(C)CCc2cc(CCCC(=O)O)ccc2O1`, the Activity in assay [1] was determined as 1.086; in assay [5], 1.052; in assay [6], 1.144; in assay [4], 1.299.
`CC1(C)CCc2cc(CCC(=O)O)ccc2O1`: the Activity in assay [1] was found to be 1.077; in assay [2], 1.045; in assay [6] it was 1.164; in assay [4], 1.297.
In the case of `CC(C(=O)O)c1ccc2c(c1)CCC(C)(C)O2` (configuration not stated), the Activity in assay [1] is given as 1.028; in assay [2], 1.011; in assay [6], 1.095; in assay [4], 1.21.
In the case of `CC1(C)CCc2cc(C(=O)O)ccc2O1`, the Activity in assay [1] worked out at 1.043; in assay [5] it was 1.044; in assay [7], 1.226; in assay [6], 1.108.
Take `CC(C)(Oc1ccc(Cl)cc1)C(=O)O` [CLOFIBRIC ACID]: the Activity in assay [1] came to 1.064; in assay [2] it was 1.018; in assay [7] it was 1.302; in assay [6], 1.155.
With `Cc1ccc(C)c(OCCCC(C)(C)C(=O)O)c1` [GEMFIBROZIL], the Activity in assay [8] turned out to be 1.073; in assay [5] it was 1.04; in assay [6], 1.117; in assay [4], 1.234.
Take `N[C@@H](Cc1ccccc1)C(=O)O` [PHENYLALANINE]: the Activity in assay [8] amounted to 1.048; in assay [3], 1.093; in assay [5], 1.036; in assay [4] it was 1.178.
